Tests used:
[1] = species on record: Cavia porcellus; test: Agonist activity was assessed as the concentration which gave a 50% increase in the response to electrical stimulation in the guinea pig ileum and is expressed as percent of the maximum 5-HT response = 78%; format: functional
Procedure, shortened: (§1)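 Guinea pig ileum myenteric plexus–longitudinal muscle strip, 0.5 g tension, transmural stimulation at 0.2 Hz and 1.5 ms. Phenoxybenzamine 10^-7 M present, voltage set to give 50% of supramaximal contraction. After two reproducible cumulative 5-HT curves, a cumulative agonist curve was run (60–120 s contact). EC50 = concentration giving 50% increase of the stimulated response, relative to maximum. Max effect expressed as % of 5-HT maximum, 95% confidence limits.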

[2] = species on record: Cavia porcellus; test: Antagonist activity was calculated as the concentration which produced a 50% reduction in the submaximal of 5-HT induced contractions guinea pig ileum; format: functional
[3] = species on record: Cavia porcellus; test: Agonist activity was assessed as the concentration which gave a 50% increase in the response to electrical stimulation in the guinea pig ileum; NA is not active; format: functional; procedure, shortened: as §1
[4] = molecular target: T1, 5-hydroxytryptamine receptor 4 (Rattus norvegicus, UniProt Q62758); test: Binding affinity (Ki+/-SEM) against 5-hydroxytryptamine 4 receptor from cheng Prusoff equation by using [3H]GR-113808 in rat striatum
T1 sequence (Q62758 whole entry): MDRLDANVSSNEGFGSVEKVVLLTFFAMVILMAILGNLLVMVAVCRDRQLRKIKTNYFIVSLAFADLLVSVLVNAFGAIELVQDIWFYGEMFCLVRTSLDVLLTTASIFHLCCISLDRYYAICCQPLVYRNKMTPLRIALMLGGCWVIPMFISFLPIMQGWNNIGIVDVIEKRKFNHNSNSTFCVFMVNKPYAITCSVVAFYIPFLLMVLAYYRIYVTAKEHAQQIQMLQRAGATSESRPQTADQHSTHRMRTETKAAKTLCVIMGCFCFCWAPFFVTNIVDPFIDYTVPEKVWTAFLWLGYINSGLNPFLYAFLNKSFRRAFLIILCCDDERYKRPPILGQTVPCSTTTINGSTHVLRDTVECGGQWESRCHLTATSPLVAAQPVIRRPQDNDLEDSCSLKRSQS
Procedure, shortened: (§2)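 Rat striatal membranes in 50 mM Hepes pH 7.4, 0.1–0.2 mg protein in 0.5 mL, with [3H]GR 113808. Seven drug concentrations, tested in triplicate. Nonspecific binding defined with 10 μM ML 10302. Bound ligand collected by filtration on PEI-soaked GF/B filters, washed with 50 mM Tris-HCl pH 8.4, counted by scintillation. IC50 fitted, Ki from Cheng–Prusoff, ±SEM.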

[5] = molecular target: T1, 5-hydroxytryptamine receptor 4; test: Binding affinity at 5-hydroxytryptamine 4 receptor in rat striatal membranes by [3H]GR-113808 displacement.; format: cell membranes, Striatum, Membrane; procedure, shortened: as §2
[6] = species on record: Cavia porcellus; test: Agonist activity was assessed as the concentration which gave a 50% increase in the response to electrical stimulation in the guinea pig ileum; format: functional; procedure, shortened: as §1
[7] = molecular target: T2, 5-hydroxytryptamine receptor 4 (Cavia porcellus, UniProt O70528); test: The antagonist activity was calculated as the concentration which produced a 50% reduction against 5-hydroxytryptamine 4 receptor in guinea pig ileum.; format: functional, tissue-based
T2 sequence (O70528 whole entry): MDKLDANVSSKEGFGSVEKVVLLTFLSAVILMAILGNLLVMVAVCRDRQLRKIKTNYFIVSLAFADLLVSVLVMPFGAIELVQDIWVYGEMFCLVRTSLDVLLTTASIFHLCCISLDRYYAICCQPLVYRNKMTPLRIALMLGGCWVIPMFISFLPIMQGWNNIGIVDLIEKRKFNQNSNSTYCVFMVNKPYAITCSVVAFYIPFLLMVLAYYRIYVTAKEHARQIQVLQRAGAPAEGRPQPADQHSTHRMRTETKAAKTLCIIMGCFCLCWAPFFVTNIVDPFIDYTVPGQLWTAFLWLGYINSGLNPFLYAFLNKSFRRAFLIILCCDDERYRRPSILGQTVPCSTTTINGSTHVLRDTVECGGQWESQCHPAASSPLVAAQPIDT

[8] = molecular target: T2, 5-hydroxytryptamine receptor 4; test: concentration which gave a 50% increase in the response to electrical stimulation against 5-hydroxytryptamine 4 receptor in the guinea pig ileum.; format: functional, tissue-based; procedure, shortened: as §1
[9] = species on record: Cavia porcellus; test: Agonist activity was assessed as the concentration which gave a 50% increase in the response to electrical stimulation in the guinea pig ileum and is expressed as percent of the maximum 5-HT response = 14%; format: functional; procedure, shortened: as §1
[10] = molecular target: T2, 5-hydroxytryptamine receptor 4; test: concentration which gave a 50% increase in the response to electrical stimulation against 5-hydroxytryptamine 4 receptor in the guinea pig ileum. Activity expressed as percent of the maximum 5-HT response given in brackets.; format: functional, tissue-based; procedure, shortened: as §1
[11] = species on record: Cavia porcellus; test: Antagonist activity was calculated as the concentration which produced a 50% reduction in the submaximal of 5-HT induced contractions guinea pig ileum and is expressed as percent of the maximum 5-HT response = 60%; format: functional
[12] = species on record: Cavia porcellus; test: Antagonist activity was calculated as the concentration which produced a 50% reduction in the submaximal of 5-HT induced contractions guinea pig ileum and is expressed as percent of the maximum 5-HT response = 70%; format: functional
[13] = molecular target: T2, 5-hydroxytryptamine receptor 4; test: The antagonist activity was calculated as the concentration which produced a 50% reduction against 5-hydroxytryptamine 4 receptor in guinea pig ileum. 95% confidence limits are in brackets.; format: functional, tissue-based

SMILES	IC50 [2] [nM]	Ki [4] [nM]	Ki [5] [nM]	also measured
COc1cc(N)c(Cl)cc1C(=O)OCCN1CCCCC1				EC50 [1]: 4 nM
CCN(CC)CCOC(=O)c1cc(Cl)c(N)cc1OC	77			EC50 [3]: Not Active
Nc1cccc(NC(=O)OCCN2CCCCC2)c1		> 1000		
CCOc1ccccc1NC(=O)OCCN1CCCCC1	62		2.6	EC50 [6]: > 1000 nM
COc1cc(N)c(Cl)cc1NC(=O)OCCN1CC(C)CC(C)C1 (centres undefined)		2.4		IC50 [7]: 180 nM; EC50 [8]: > 1000 nM
Nc1ccccc1NC(=O)OCCN1CCCCC1		> 1000		
O=C(Nc1cccc(Cl)c1)OCCN1CCCCC1	> 1000		60.8	EC50 [6]: > 1000 nM
COc1ccc(Cl)cc1NC(=O)OCCN1CCCCC1	30		4.2	EC50 [9]: ~1000 nM
COc1ccccc1NC(=O)OCCCN1CCCCC1			81	
Cn1cc(C(=O)OCC2CCN(CCNS(C)(=O)=O)CC2)c2ccccc21	13			EC50 [3]: Not Active
COc1ccccc1NC(=O)CCCN1CCCCC1			> 1000	
O=C(Nc1ccccc1)OCCN1CCCCC1	~1000		31.7	EC50 [6]: > 1000 nM
COc1cc(N)c(Cl)cc1NC(=O)OCCN1CCCC1		125		EC50 [10]: 200 nM
Nc1ccc(NC(=O)OCCN2CCCCC2)cc1		> 1000		
COc1ccccc1NC(=O)OCCN1C[C@H](C)C[C@H](C)C1			2.6	IC50 [11]: 160 nM; EC50 [6]: > 1000 nM
COc1cc(N)c(Cl)cc1NC(=O)OCCN1CCCCC1		39		EC50 [8]: > 1000 nM
CCOc1ccccc1NC(=O)OCCN1C[C@H](C)C[C@H](C)C1			1.05	EC50 [6]: > 1000 nM; IC50 [12]: 30 nM
CCN(CC)CCOC(=O)Nc1cc(Cl)c(N)cc1OC		150		IC50 [7]: 1000 nM; EC50 [10]: 300 nM
COc1cc(N)c(Cl)cc1NC(=O)OCCN1CCCC(C)C1 (centres undefined)		10.2		
COc1cc(N)c(Cl)cc1NC(=O)OCCN1CCC(C)CC1		25.1		IC50 [7]: 200 nM; EC50 [10]: 60 nM
O=C(Nc1ccc(Cl)cc1)OCCN1CCCCC1			728	
COc1cc(N)c(Cl)cc1NC(=O)CCCN1CCCCC1		> 1000		
COc1cc(N)c(Cl)cc1C(=O)OCCN1C[C@H](C)C[C@H](C)C1	11		0.26	EC50 [3]: Not Active
COc1cc(N)c(Cl)cc1NC(=O)OCCN1CCCCCC1		14.5		IC50 [13]: 207 nM; EC50 [8]: 100 nM
O=C(Nc1ccccc1Cl)OCCN1CCCCC1			> 1000	
COc1ccccc1NC(=O)OCCN1CCCCC1	~300		8.9	EC50 [9]: ~100 nM
COc1cccc(NC(=O)OCCN2CCCCC2)c1			469	
COc1ccc(NC(=O)OCCN2CCCCC2)cc1			> 1000	
CCOc1ccccc1NC(=O)OCCN1CC(C)C[C@@H](C)C1 (single isomer, unassigned)	100		1.16	EC50 [6]: > 1000 nM
